Published values gathered from unrelated publications.
Protocols differ between the studies behind these lines.
Read-out: cell growth or viability

CC1c2cc(c(O)c(O)c2O)C(C)c2cc(c(O)c(O)c2O)C(C)c2cc(c(O)c(O)c2O)C(C)c2cc1c(O)c(O)c2O (centres unmarked) — CC50 (HEK293; MTT; 24 h): 402 µM
Cc1nc(C(CN)NC(=O)C(=O)Nc2ccc3c(c2)OCO3)sc1CO (centres unmarked) — CC50 (MT2; MTS; 96 h): ≥ 650 µM
O=c1cccccc1Sc1cccccc1=O — CC50 (HepDES19; MTS; 72 h): 20.8 µM
NCCN(C(=O)c1ccc(Cl)cc1Cl)c1ccc(OCc2ccc(Cl)cc2)cc1 — CC50 (HEK293; MTT; 24 h): 7.96 µM
CC(C)c1cccc(=O)c(O)c1 — CC50 (HepDES19; MTS; 72 h): 66.4 µM
O[C@@H](c1cc(C(F)(F)F)nc2c(C(F)(F)F)cccc12)[C@H]1CCCCN1 — CC50 (HEK293; MTT; 24 h): 8.84 µM
N#Cc1cc(Cl)cc(Oc2ccc(Cl)cc2OCCn2cc(Cl)c(=O)[nH]c2=O)c1 — CC50 (MT2): 31 µM
CC[C@H](C)[C@H](NC(=O)OCC1c2ccccc2-c2ccccc21)C(=O)Sc1cccccc1=O — CC50 (HepDES19; MTS; 72 h): 42.6 µM
CCOc1ccc(-c2nc(CNCCc3ccc(F)cc3)cs2)cc1 — CC50 (HEK293; MTT; 24 h): 39 µM
CC/C(=C(\c1ccccc1)c1ccc(OCCN(C)C)cc1)c1ccccc1 — CC50 (HEK293; resazurin; 20 h): 9 µg/mL
C=C(C)c1ccccc(=O)c1O — CC50 (HepDES19; MTS; 72 h): 53.5 µM
COC(=O)N[C@H](C(=O)N1CCC[C@H]1c1nc(-c2ccc(-c3ccc(-c4c[nH]c([C@@H]5CCCN5C(=O)[C@@H](NC(=O)OC)C(C)C)n4)cc3)cc2)c[nH]1)C(C)C — CC50 (MT2; 5 days): 90 µM
N=C(N)c1ccc(OCCCCCOc2ccc(C(=N)N)cc2)cc1 — CC50 (HEK293; MTT; 24 h): 82.9 µM
O=P(O)(O)c1cc2c(O)c(c1)Cc1cc(P(=O)(O)O)cc(c1O)Cc1cc(P(=O)(O)O)cc(c1O)Cc1cc(P(=O)(O)O)cc(c1O)Cc1cc(P(=O)(O)O)cc(c1O)Cc1cc(P(=O)(O)O)cc(c1O)Cc1cc(P(=O)(O)O)cc(c1O)Cc1cc(P(=O)(O)O)cc(c1O)C2 — CC50 (HEK293; ATP luminescence; 24 h): 747 µM
